# Results from different studies.
# Each line is one published result; the experiments were not run side by side.
# ABL1 F317L non-phosphorylated: Tyrosine-protein kinase ABL1, non-phosphorylated (ABL1, Homo sapiens, UniProt P00519, F317L)
# ABL1 E255K phosphorylated: Tyrosine-protein kinase ABL1, phosphorylated (ABL1, Homo sapiens, UniProt P00519, E255K)
# ABL1 H396P non-phosphorylated: Tyrosine-protein kinase ABL1, non-phosphorylated (ABL1, Homo sapiens, UniProt P00519, H396P)
# ABL1 M351T phosphorylated: Tyrosine-protein kinase ABL1, phosphorylated (ABL1, Homo sapiens, UniProt P00519, M351T)
# ABL1 H396P phosphorylated: Tyrosine-protein kinase ABL1, phosphorylated (ABL1, Homo sapiens, UniProt P00519, H396P)
# ABL1 T315I non-phosphorylated: Tyrosine-protein kinase ABL1, non-phosphorylated (ABL1, Homo sapiens, UniProt P00519, T315I)
# ABL1 Q252H phosphorylated: Tyrosine-protein kinase ABL1, phosphorylated (ABL1, Homo sapiens, UniProt P00519, Q252H)
# ABL1 non-phosphorylated: Tyrosine-protein kinase ABL1, non-phosphorylated (ABL1, Homo sapiens, UniProt P00519)
# ABL1 Y253F phosphorylated: Tyrosine-protein kinase ABL1, phosphorylated (ABL1, Homo sapiens, UniProt P00519, Y253F)
SMILES,target,assay,setting,remaining binding
CCN1CCN(Cc2ccc(C(=O)Nc3ccc(C)c(Oc4ccc5c(c4)CC(=O)N5)c3)cc2C(F)(F)F)CC1,ABL1 F317L non-phosphorylated,"binding, competition with immobilised ligand",1 µM,2.9%
O=C(c1ccc(Nc2nccc(-c3cc4ccccc4s3)n2)cc1)N1CCC(N2CCCC2)CC1,ABL1 E255K phosphorylated,"binding, competition with immobilised ligand",1 µM,9.9%
CC(C)CC(=O)N1CCc2nc(-c3ccc(Br)cc3)nc(N(C)Cc3ccccc3)c2C1,ABL1 H396P non-phosphorylated,"cell-free assay, competition with immobilised ligand",0.1 µM,68%
O=C(c1ccc(Nc2ncc(Cl)c(-c3ccc(Cl)s3)n2)cc1)N1CCC(N2CCCC2)CC1,ABL1 M351T phosphorylated,"binding, competition with immobilised ligand",1 µM,4.7%
Nc1ncc2c(n1)-c1c([nH]c3ccc(C#CC4CC4)cc13)CCCC2,"Tyrosine-protein kinase ABL1, non-phosphorylated (ABL1, Homo sapiens, UniProt P00519, F317I)","binding, competition with immobilised ligand",1 µM,84%
O=C(O)[C@@H]1[C@@H](Cn2nnc3ccccc3c2=O)CC[C@H]1C(=O)c1ccc(OCCC2CCOCC2)cc1,ABL1 H396P non-phosphorylated,"cell-free assay, competition with immobilised ligand",1 µM,97%
COc1cnc(Nc2cccc(S(N)(=O)=O)c2)nc1N1CCN(c2ccccc2)CC1,ABL1 F317L non-phosphorylated,"binding, competition with immobilised ligand",1 µM,95%
C[C@H]1CCN(c2nccc(-c3cnn4ncccc34)n2)C1,"Tyrosine-protein kinase ABL1 (ABL1, Homo sapiens, UniProt P00519, M351T)",binding,1 µM,75%
Cc1cnc(Nc2ccc(C(=O)N3CCC(N4CCCC4)CC3)cc2)nc1-c1cc2ccccc2s1,ABL1 H396P phosphorylated,"binding, competition with immobilised ligand",1 µM,0.9%
COc1ncc2cc3ccccc3nc2c1C#N,ABL1 T315I non-phosphorylated,"cell-free assay, competition with immobilised ligand",5 µM,100%
N[C@H]1CCN(c2nccc(-c3cnn4ncccc34)n2)C1,"Tyrosine-protein kinase ABL1 (ABL1, Homo sapiens, UniProt P00519, H396P)",binding,1 µM,58%
O=C(NCc1ncc(C(F)(F)F)cc1Cl)c1ccc2c(c1)C1(CCS(=O)(=O)CC1)[C@H](C1CC1)N2S(=O)(=O)c1ccc(F)cc1,ABL1 Q252H phosphorylated,"cell-free assay, competition with immobilised ligand",1 µM,70%
O=C(NCCCN1CCOCC1)c1ccc(Nc2nccc(-c3cc4ccccc4s3)n2)cc1,ABL1 H396P phosphorylated,"binding, competition with immobilised ligand",1 µM,61%
CN(CCCC(F)(F)F)c1nccc(-c2cnn3ncccc23)n1,ABL1 non-phosphorylated,"binding, competition with immobilised ligand",1 µM,76%
O=C1NC(c2ccccn2)Sc2ccccc21 (centres unmarked),ABL1 E255K phosphorylated,"binding, competition with immobilised ligand",1 µM,77%
COc1ccnn2ncc(-c3ccnc(N(C)C)n3)c12,"Tyrosine-protein kinase ABL1 (ABL1, Homo sapiens, UniProt P00519, Y253F)",binding,1 µM,79%
O=C(N1CCS(=O)(=O)CC1)N1C[C@H](c2ccc(OC(F)(F)F)cc2)C[C@H](c2nc(C3CC3)no2)C1,"Tyrosine-protein kinase ABL1, phosphorylated (ABL1, Homo sapiens, UniProt P00519, T315I)","cell-free assay, competition with immobilised ligand",1 µM,100%
C=CC(=O)N1CCC(C(=O)NCC(=O)N2CCN(c3nc(-c4cnc(N)nc4C(F)F)nc(N4CCOCC4)n3)CC2)CC1,ABL1 H396P non-phosphorylated,"binding, competition with immobilised ligand",1 µM,94%
C[C@@H]1CN(c2cc(-c3nn(C)c4ccc(OC5(C)CC5)cc34)ncn2)C[C@H](C)O1,ABL1 T315I non-phosphorylated,"cell-free assay, competition with immobilised ligand",1 µM,73%
COc1cnc(Nc2cccc(S(N)(=O)=O)c2)nc1N1CCN(c2ccccc2)C(=O)C1,ABL1 T315I non-phosphorylated,"binding, competition with immobilised ligand",1 µM,83%
c1cncc(-c2cccc(Nc3nccc(NC4CCCCC4)n3)c2)c1,ABL1 H396P non-phosphorylated,"binding, competition with immobilised ligand",10 µM,9%
CNC(=O)[C@@H]1CC[C@@H](n2c(-c3ccc4cnccc4c3)nc3ccc(C(=O)NCc4cccc(C(N)=O)c4)cc32)C1,"Tyrosine-protein kinase ABL1, non-phosphorylated (ABL1, Homo sapiens, UniProt P00519, Q252H)","binding, competition with immobilised ligand",1 µM,87%
CN(C)c1ncc(F)c(-c2cnn3ncccc23)n1,"Tyrosine-protein kinase ABL1 (ABL1, Homo sapiens, UniProt P00519, E255K)",binding,1 µM,66%
O=C(Nc1c[nH]nc1C(=O)NC1CCNCC1)c1cc(F)cc(F)c1,ABL1 M351T phosphorylated,"binding, competition with immobilised ligand",1 µM,100%
O=C(c1ccc(Nc2ncc(Cl)c(-c3cc4ccccc4s3)n2)cc1)N1CCC(N2CCCC2)CC1,ABL1 non-phosphorylated,"binding, competition with immobilised ligand",1 µM,17%
CN(C)c1nccc(-c2cnc3ncccn23)n1,ABL1 non-phosphorylated,"binding, competition with immobilised ligand",1 µM,84%
C[C@H](c1cccc(C#N)c1)n1cc(Cl)cc(C(N)=O)c1=N,ABL1 Q252H phosphorylated,"cell-free assay, competition with immobilised ligand",1 µM,84%
C[C@@H](c1ccc(-n2cnc3c(N)ncnc32)cc1)N1CCc2nn(C)c(Cc3ccccc3)c2C1=O,"Tyrosine-protein kinase ABL1, phosphorylated (ABL1, Homo sapiens, UniProt P00519, F317L)","binding, competition with immobilised ligand",0.1 µM,49%
O=C(NCCCN1CCOCC1)c1ccc(Nc2ncc(Cl)c(-c3ccc(Cl)s3)n2)cc1,ABL1 Y253F phosphorylated,"binding, competition with immobilised ligand",1 µM,38%
c1cnn2ncc(-c3ccnc(N4CCC45COC5)n3)c2c1,"Tyrosine-protein kinase ABL1 (ABL1, Homo sapiens, UniProt P00519, T315I)",binding,1 µM,64%
N#CC1(c2ccccn2)CCN(Cc2cc(C(=O)N3CCCC3)c(=O)n3ccccc23)CC1,ABL1 Q252H phosphorylated,"cell-free assay, competition with immobilised ligand",1 µM,90%
O=C(NCC1CCOCC1)c1n[nH]cc1NC(=O)c1c(F)cccc1F,ABL1 Y253F phosphorylated,"binding, competition with immobilised ligand",1 µM,86%
